Published values pooled from the literature.
Organism: Enterococcus faecalis
Observed: microbial growth

Structure (SMILES)	test	test system	conditions	MIC
C/C=C(\C)c1cc(OC(=O)c2c(O)c(C)c(O)c(Cl)c2/C(C)=C/C)c(C)c(O)c1C(=O)O	broth dilution	ATCC29212		64 µg/mL
Cc1ccc(C)n1-c1ccc(-c2nnc(-c3ccccc3Cl)[nH]2)cc1	broth dilution	ATCC14506	18 h	16 µg/mL
Clc1ccc(Cn2c(-c3ccc(Cl)cc3)nc3ccccc32)cc1	broth dilution	ATCC29212		16 µg/mL
Cc1ccc(C)n1-c1ccc(-c2nnc(-c3ccccc3[N+](=O)[O-])[nH]2)cc1	broth dilution	ATCC14506	18 h	31.2 µg/mL
Cc1ccc2nc(-c3ccc(Cl)cc3)n(Cc3ccccc3)c2c1	broth dilution	ATCC29212		16 µg/mL
CNC(=O)c1cc(Oc2ccc(NC(=O)Nc3ccc(Cl)c(C(F)(F)F)c3)cc2)ccn1				> 100 µM
C/C(=C\c1ccc(C#N)cc1)C(=O)Nc1ccc(C(=O)N[C@@H](CC(N)=O)C(=O)Nc2ccc(C(=O)Nc3ccc(C(=O)Nc4ccc(C(=O)O)cc4)c(O)c3OC(C)C)cc2)cc1		ATCC29212		0.5 µg/mL
Cc1ccc2nc(-c3cccc(O)c3)[nH]c2c1	broth dilution	ATCC29212		64 µg/mL
CC1(C)S[C@@H]2[C@H](NC(=O)[C@H](N)c3ccccc3)C(=O)N2[C@H]1C(=O)O	broth dilution	ATCC29212		1 µg/mL
Cc1ccc(C)n1-c1ccc(-c2nnc(-c3ccc(Br)cc3)[nH]2)cc1	broth dilution	ATCC14506	18 h	8 µg/mL
C/C(=C\c1ccc(O)cc1)C(=O)Nc1ccc(C(=O)N[C@@H](CC(N)=O)C(=O)Nc2ccc(C(=O)Nc3ccc(C(=O)Nc4ccc(C(=O)O)cc4)c(O)c3OC(C)C)cc2)cc1		ATCC29212		0.5 µg/mL
C/C(O)=C1\C(=O)C(CC(C)C)N(C(=O)CCCCCc2ccccc2)C1=O (centres unmarked)	broth dilution	ATCC33186		< 0.7 µg/mL
Cc1ccc2nc(-c3ccc([N+](=O)[O-])cc3)n(Cc3ccccc3)c2c1	broth dilution	ATCC29212		8 µg/mL
Cc1ccc(C)n1-c1ccc(-c2nnc(-c3cccc([N+](=O)[O-])c3)[nH]2)cc1	broth dilution	ATCC14506	18 h	31.2 µg/mL
CO[C@@H](C(N)=O)[C@H](NC(=O)c1ccc(NC(=O)c2ccc(C#N)cc2)cc1)C(=O)Nc1ccc(C(=O)Nc2ccc(C(=O)Nc3ccc(C(=O)O)cc3)c(O)c2OC(C)C)cc1		ATCC29212		0.125 µg/mL
CCn1cc(C(=O)O)c(=O)c2cc(F)c(N3CCNCC3)cc21	broth dilution	ATCC14506	18 h	< 5 µg/mL
CSc1ccc(-c2nc3ccccc3[nH]2)cc1	broth dilution	ATCC29212		64 µg/mL
Cc1ccc(C)n1-c1ccc(-c2nnc(-c3ccc(O)cc3)[nH]2)cc1	broth dilution	ATCC14506	18 h	31.2 µg/mL
C/C=C(\C)c1cc(O)c(C)c(OC(=O)c2c(C)c(Cl)c(O)c(Cl)c2O)c1	broth dilution	ATCC29212		8 µg/mL
Clc1ccc(-c2nc3ccccc3[nH]2)cc1Cl	broth dilution	ATCC29212		32 µg/mL
